Laboratory results taken from ChEMBL document CHEMBL3286367, “Synthesis of new class of spirocarbocycle derivatives by multicomponent domino reaction and their evaluation for antimicrobial, anticancer activity and molecular docking studies” (2014).
In brackets after ≈: the same amount, converted by molar mass. Activity calls are given as the source filed them. The rule behind the calls is not given here.

Assays:
[1] = system: Staphylococcus epidermidis; test: Antimicrobial activity against Staphylococcus epidermidis MTCC 3615 assessed as zone of inhibition at 1 mg/disc after 24 hrs incubation by disc diffusion assay; assay type: functional
Outline: (§1)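 Inocula grown in Mueller Hinton broth for 24 h at 37 °C and swabbed onto Mueller Hinton agar. Discs carried 1 mg compound each and stood 30 min at room temperature before 24 h incubation at 37 °C. Solvent as negative control. Inhibition zones recorded in mm; experiment done twice.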

Staphylococcus aureus [2] = test: Antimicrobial activity against Staphylococcus aureus MTCC 96 assessed as zone of inhibition at 1 mg/disc after 24 hrs incubation by disc diffusion assay; assay type: functional; outline: as §1
Staphylococcus aureus [3] = test: Antimicrobial activity against methicillin-resistant Staphylococcus aureus assessed as zone of inhibition at 1 mg/disc after 24 hrs incubation by disc diffusion assay; assay type: functional
Outline: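 Inoculum grown in Mueller Hinton broth 24 h at 37°C, swabbed onto Mueller Hinton agar and dried 10 min. Discs loaded at 1 mg/disc, then 30 min at room temperature for diffusion. Plates incubated 24 h at 37°C. Solvent negative control; streptomycin positive control. Zone of inhibition read in mm; experiment done twice.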

Micrococcus luteus [4] = test: Antimicrobial activity against Micrococcus luteus MTCC 106 assessed as zone of inhibition at 1 mg/disc after 24 hrs incubation by disc diffusion assay; assay type: functional; outline: as §1
Klebsiella aerogenes [5] = test: Antimicrobial activity against Enterobacter aerogenes MTCC 111 assessed as zone of inhibition at 1 mg/disc after 24 hrs incubation by disc diffusion assay; assay type: functional; outline: as §1
Salmonella typhimurium [6] = test: Antimicrobial activity against Salmonella typhimurium MTCC 1251 assessed as zone of inhibition at 1 mg/disc after 24 hrs incubation by disc diffusion assay; assay type: functional, Salmonella enterica subsp. enterica serovar Typhimurium; outline: as §1
Klebsiella pneumoniae [7] = test: Antimicrobial activity against Klebsiella pneumonia MTCC 109 assessed as zone of inhibition at 1 mg/disc after 24 hrs incubation by disc diffusion assay; assay type: functional; outline: as §1
Proteus vulgaris [8] = test: Antimicrobial activity against Proteus vulgaris MTCC 1771 assessed as zone of inhibition at 1 mg/disc after 24 hrs incubation by disc diffusion assay; assay type: functional; outline: as §1
Shigella flexneri [9] = test: Antimicrobial activity against Shigella flexneri MTCC 1457 assessed as zone of inhibition at 1 mg/disc after 24 hrs incubation by disc diffusion assay; assay type: functional; outline: as §1
Candida albicans = test: Antifungal activity against Candida albicans MTCC 227 assessed as zone of inhibition at 1 mg/disc after 48 hrs incubation by disc diffusion assay; assay type: functional
Outline: (§2)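 Disc diffusion on Mueller Hinton agar with swabbed cultures, 1 mg compound per disc. Discs stood 30 min at room temperature for diffusion, then plates incubated 48 h at 28 °C. Solvent as negative control. Yeast pre-grown in Sabouraud dextrose broth at 28 °C for 48-72 h; filamentous fungal spores came from SDA slants grown 10 days at 28 °C. Zone diameters in mm; run twice.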

Malassezia pachydermatis = test: Antifungal activity against Malassezia pachydermatis assessed as zone of inhibition at 1 mg/disc after 48 hrs incubation by disc diffusion assay; assay type: functional; outline: as §2
Staphylococcus aureus [10] = test: Antimicrobial activity against Staphylococcus aureus MTCC 96 assessed as absence of visible growth after 48 to 72 hrs; assay type: functional
Staphylococcus aureus [11] = test: Antimicrobial activity against methicillin-resistant Staphylococcus aureus assessed as absence of visible growth after 48 to 72 hrs; assay type: functional
Outline: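 Broth two-fold serial dilution in 96-well plates, 1000 to 7.81 µg/mL, compound dissolved in DMSO (2%). Inoculum grown in Mueller Hinton broth 24 h at 37°C. Streptomycin positive control. 5 µl of tested broth plated on MHA; MIC is the lowest concentration inhibiting visible growth on agar.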

Micrococcus luteus [12] = test: Antimicrobial activity against Micrococcus luteus MTCC 106 assessed as absence of visible growth after 48 to 72 hrs; assay type: functional
Klebsiella aerogenes [13] = test: Antimicrobial activity against Enterobacter aerogenes MTCC 111 assessed as absence of visible growth after 48 to 72 hrs; assay type: functional
Salmonella typhimurium [14] = test: Antimicrobial activity against Salmonella typhimurium MTCC 1251 assessed as absence of visible growth after 48 to 72 hrs; assay type: functional, Salmonella enterica subsp. enterica serovar Typhimurium; details: Salmonella enterica
Proteus vulgaris [15] = test: Antimicrobial activity against Proteus vulgaris MTCC 1771 assessed as absence of visible growth after 48 to 72 hrs; assay type: functional
Shigella flexneri [16] = test: Antimicrobial activity against Shigella flexneri MTCC 1457 assessed as absence of visible growth after 24 hrs
Klebsiella pneumoniae [17] = test: Antimicrobial activity against Klebsiella pneumonia MTCC 109 assessed as absence of visible growth after 24 hrs
[18] = system: Staphylococcus epidermidis; test: Antimicrobial activity against Staphylococcus epidermidis MTCC 3615 assessed as absence of visible growth after 24 hrs

Row | SMILES | inhibition zone (IZ) [1] [mm] | inhibition zone (IZ) (Staphylococcus aureus [2]) [mm] | inhibition zone (IZ) (Staphylococcus aureus [3]) [mm] | inhibition zone (IZ) (Micrococcus luteus [4]) [mm] | inhibition zone (IZ) (Klebsiella aerogenes [5]) [mm] | inhibition zone (IZ) (Salmonella typhimurium [6]) [mm] | inhibition zone (IZ) (Klebsiella pneumoniae [7]) [mm] | inhibition zone (IZ) (Proteus vulgaris [8]) [mm] | inhibition zone (IZ) (Shigella flexneri [9]) [mm] | inhibition zone (IZ) (Candida albicans) [mm] | inhibition zone (IZ) (Malassezia pachydermatis) [mm] | MIC (Staphylococcus aureus [10]) [µg/mL] | MIC (Staphylococcus aureus [11]) [µg/mL] | MIC (Micrococcus luteus [12]) [µg/mL] | MIC (Klebsiella aerogenes [13]) [µg/mL] | MIC (Salmonella typhimurium [14]) [µg/mL] | MIC (Proteus vulgaris [15]) [µg/mL] | MIC (Shigella flexneri [16]) [µg/mL] | MIC (Klebsiella pneumoniae [17]) [µg/mL] | MIC [18] [µg/mL] | other results
1 | N#CC1=C(N)C2(C(=O)c3ccccc3C2=O)[C@@H](c2ccoc2)[C@@H]2CCCC=C12 (relative stereo) | 12 | 14 | 13 | 18 | 15 | 10 | 12 | 15 | 14 | 13 | 12 | 250 (≈ 675 µM) | 250 (≈ 675 µM) | 125 (≈ 337 µM) | 250 (≈ 675 µM) | 500 (≈ 1350 µM) | 250 (≈ 675 µM) | 250 (≈ 675 µM) | 250 (≈ 675 µM) | 250 (≈ 675 µM) | –
2 | N#CC1=C(N)[C@]2(C(=O)Nc3ccccc32)[C@@H](c2ccccc2F)[C@@H]2CCCC=C12 (mixture of isomers) | 13 | 17 | 12 | 10 | 14 | 11 | 10 | 8 | 9 | 10 | – | 125 | 250 | 250 | 250 | 250 | 1000 | 1000 | 500 | 250 | inhibition (Malassezia pachydermatis): inactive
3 | Cc1ccc([C@H]2[C@@H]3CCCCC=C3C(C#N)=C(N)[C@]23C(=O)Nc2ccccc23)cc1 | 14 | 13 | 15 | 13 | 12 | 16 | 12 | 12 | 11 | 9 | 8 | 250 (≈ 632 µM) | 250 (≈ 632 µM) | 250 (≈ 632 µM) | 250 (≈ 632 µM) | 125 (≈ 316 µM) | 250 (≈ 632 µM) | 250 (≈ 632 µM) | 250 (≈ 632 µM) | 250 (≈ 632 µM) | –
4 | COc1ccc([C@H]2[C@@H]3CCCC=C3C(C#N)=C(N)[C@]23C(=O)Nc2ccccc23)cc1 | 9 | 10 | 11 | 8 | 10 | 8 | 9 | – | 8 | 10 | 13 | – | – | – | – | – | – | – | – | – | inhibition (Proteus vulgaris [8]): inactive
5 | N#CC1=C(N)C2(C(=O)c3ccccc3C2=O)[C@@H](c2ccc(Br)cc2)[C@@H]2CCCC=C12 (relative stereo) | – | 14 | 13 | – | – | 12 | 10 | – | – | 10 | – | – | – | – | – | – | – | – | – | – | inhibition [1]: inactive; inhibition (Micrococcus luteus [4]): inactive; inhibition (Klebsiella aerogenes [5]): inactive; inhibition (Proteus vulgaris [8]): inactive; inhibition (Shigella flexneri [9]): inactive; inhibition (Malassezia pachydermatis): inactive
6 | CC(=O)N1CCN(c2ccc(OCC3COC(Cn4ccnc4)(c4ccc(Cl)cc4Cl)O3)cc2)CC1 (racemic) [KETOCONAZOLE] | – | – | – | – | – | – | – | – | – | 28 | 26 | – | – | – | – | – | – | – | – | – | –
7 | N#CC1=C(N)[C@]2(C(=O)Nc3ccccc32)[C@@H](c2ccccn2)[C@@H]2CCCC=C12 | 9 | – | – | – | 8 | 11 | – | 10 | – | 12 | 11 | – | – | – | – | – | – | – | – | – | inhibition (Staphylococcus aureus [2]): inactive; inhibition (Staphylococcus aureus [3]): inactive; inhibition (Micrococcus luteus [4]): inactive; inhibition (Klebsiella pneumoniae [7]): inactive; inhibition (Shigella flexneri [9]): inactive
